Experimental data from ChEMBL document CHEMBL1148490, “Synthesis, characterization, and preliminary in vivo tests of new poly(ethylene glycol) conjugates of the antitumor agent 10-amino-7-ethylcamptothecin” (J Med Chem, 2004).
Where “and” joins values, the source holds several entries; their conditions need not be identical. Equal entries are not always repeated.

How the values were obtained:
[1] = tested on: Mus musculus; assay: Antitumor activity evaluated as tumor weight on day 21 of Meth A Fibrosarcoma in BALB/c mice at a dose of 25 mg/kg administered intravenously on day 5; type: functional; conditions: route intravenous
In short: (§1)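 Meth A cells, 5 × 10^5/mouse, inoculated subcutaneously on day 0 into 7 week old male BALB/c mice, five per group. A single intravenous injection on day 5; saline for controls. Tumours weighed on day 21. Doses in mg/kg expressed as free drug. Inhibition rate derived from tumour weight relative to the saline control group.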

[2] = tested on: Mus musculus; assay: Inhibition rate of tumor growth at 50 mg/kg single iv administration against Meth A fibrosarcoma cells in BALB/c Mice; type: functional
In short: (§2)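 Male BALB/c mice, 7 weeks old (five per group), inoculated s.c. with Meth A cells at 5 × 10^5 cells/mouse on day 0. Single i.v. injection on day 5, doses expressed as free drug equivalent; control group given saline. Tumors weighed on day 21 (mean ± SD); inhibition rate derived from tumor weight relative to control.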

[3] = tested on: Mus musculus; assay: Inhibition rate of tumor growth at 100 mg/kg single iv administration against Meth A fibrosarcoma cells in BALB/c Mice; type: functional; in short: as §2
[4] = tested on: Mus musculus; assay: Antitumor activity evaluated as tumor weight on day 21 of Meth A Fibrosarcoma in BALB/c mice at a dose of 50 mg/kg administered intravenously on day 5; type: functional; conditions: route intravenous; in short: as §1
[5] = tested on: Mus musculus; assay: Antitumor activity evaluated as tumor weight on day 21 of Meth A Fibrosarcoma in BALB/c mice at a dose of 100 mg/kg administered intravenously on day 5; type: functional; conditions: route intravenous; in short: as §1
[6] = Tmax at a dose of 4 mg/kg in Rat Plasma after iv administration; type: ADME, organism-based; design: dose 4 mg/kg, route intravenous
In short: (§3)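 Rats given a single iv dose via the right femoral vein after full recovery from anaesthesia, then a saline flush. Free drug dissolved in DMSO/10 mM H3PO4 (10/1); sodium salt in water. Blood (200 µL) drawn from a left femoral artery cannula at 2, 5, 10, 30 min and 1, 3, 5, 7 h. Plasma diluted in H3PO4 with camptothecin internal standard.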

[7] = Maximum plasma concentration at a dose of 4 mg/kg in Rat Plasma after iv administration; type: ADME, organism-based; design: dose 4 mg/kg, route intravenous; in short: as §3
[8] = tested on: Mus musculus; assay: (§4) Inhibition rate of tumor growth at 25 mg/kg single iv administration against Meth A fibrosarcoma cells in BALB/c Mice; type: functional; in short: as §1
[9] = species: Rattus norvegicus; assay: (§5) Area under curve of the compound was determined; type: ADME, organism-based; conditions: in vivo; in short: as §3
[10] = (§6) Half life at a dose of 4 mg/kg in Rat Plasma after iv administration; type: ADME, organism-based; design: dose 4 mg/kg, route intravenous; in short: as §3
[11] = Mean residence time at a dose of 4 mg/kg in Rat Plasma after iv administration; type: ADME, organism-based; design: dose 4 mg/kg, route intravenous; in short: as §3
[12] = as §6; type: ADME, organism-based; design: dose 4 mg/kg, route intravenous; remark: listed apart in the source
In short: (§7)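 Rats given a single i.v. dose via right femoral vein after recovery from anesthesia, then saline flush. Blood drawn from left femoral artery cannula at 2, 5, 10, 30 min and 1, 3, 5, 7 h. Plasma diluted in 0.146 M H3PO4 with CPT internal standard, then on-line SPE and C18 HPLC with fluorescence detection (ex 390/em 513 nm). LOQ 2 ng/mL. Noncompartmental analysis; AUCinf by trapezoidal rule with extrapolation; n = 1–2 rats.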

[13] = as §5; type: ADME; in short: as §7
[14] = tested on: Mus musculus; assay: Evaluated for survival time of P388 Leukemia implanted female CDF1 Mice at a dose of 25 mg/kg; type: functional
In short: (§8)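 Female CDF1 mice inoculated intraperitoneally on day 0 with 1 × 10^6 P388 or P388/ADM (adriamycin-resistant, MDR-expressing) cells per mouse. Intravenous dosing on days 1, 5 and 9; doses listed are total mg/kg. Survival monitored for 40 days, reported as mean ± SD days. T/C% = (mean survival days of treated group / mean survival days of control group) × 100.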

[15] = species: Mus musculus; assay: Ratio between mean survival days of treated group and control group; type: functional; in short: as §8
[16] = tested on: Mus musculus; assay: Evaluated for survival time of P388/ADM Leukemia implanted female CDF1 Mice at a dose of 25 mg/kg
[17] = tested on: Mus musculus; assay: as §4; type: functional; in short: as §2; remark: listed apart in the source
[18] = tested on: Mus musculus; assay: Ratio between mean survival days of treated group and control group at a dose of 25 mg/kg; type: functional; in short: as §8
[19] = tested on: Mus musculus; assay: Evaluated for survival time of P388/ADM Leukemia implanted female CDF1 Mice at a dose of 100 mg/kg; type: functional; in short: as §8
[20] = tested on: Mus musculus; assay: Ratio between mean survival days of treated group and control group at a dose of 100 mg/kg; type: functional; in short: as §8
[21] = tested on: Mus musculus; assay: Ratio between mean survival days of treated group and control group at a dose of 50 mg/kg; type: functional; in short: as §8
[22] = tested on: Mus musculus; assay: Evaluated for survival time of P388 Leukemia implanted female CDF1 Mice at a dose of 50 mg/kg; type: functional; in short: as §8
[23] = tested on: Mus musculus; assay: Evaluated for survival time of P388 Leukemia implanted female CDF1 Mice at a dose of 100 mg/kg; type: functional; in short: as §8
[24] = tested on: Mus musculus; assay: Evaluated for survival time of P388/ADM Leukemia implanted female CDF1 Mice at a dose of 50 mg/kg; type: functional; in short: as §8
[25] = tested on: Rattus norvegicus; assay: Vdss at a dose of 4 mg/kg in Rat Plasma after iv administration; type: organism-based; design: dose 4 mg/kg; in short: as §3
[26] = tested on: Rattus norvegicus; assay: CLtot at a dose of 4 mg/kg in Rat Plasma after iv administration; type: organism-based; design: dose 4 mg/kg; in short: as §3

CCc1c2c(nc3ccc(N)cc13)-c1cc3c(c(=O)n1C2)COC(=O)[C@]3([O-])CC.[Na+]
Antitumor activity [1]: 0.93 g | Inhibition rate [2]: 64% | Inhibition rate [3]: 69.3% | Antitumor activity [4]: 0.88 g | Antitumor activity [5]: 0.88 g | Tmax [6]: 2 min | Cmax [7]: 10500 ng/mL | Inhibition rate [8]: 62.3% | AUC inf [9]: 1.71 µg/h/mL | half-life [10]: 2.26 h | MRT inf [11]: 1.09 h

CCc1c2c(nc3ccc(N)cc13)-c1cc3c(c(=O)n1C2)COC(=O)[C@]3(O)CC [listing 1 of 2 here]
Tmax [6]: 2 min | half-life [12]: 2.25 h | Cmax [7]: 10500 ng/mL | AUC inf [13]: 2.08 µg/h/mL | MRT inf [11]: 1.09 h

COc1cccc2c1C(=O)c1c(O)c3c(c(O)c1C2=O)C[C@@](O)(C(=O)CO)C[C@@H]3O[C@H]1C[C@H](N)[C@H](O)[C@H](C)O1 [DOXORUBICIN]
Activity [14]: 20 days | T/C [15]: 261% and 102% | Activity [16]: 9.8 days

CCc1c2c(nc3ccc(OC(=O)N4CCC(N5CCCCC5)CC4)cc13)-c1cc3c(c(=O)n1C2)COC(=O)[C@]3(O)CC [IRINOTECAN]
Antitumor activity [1]: 1.24 g | Inhibition rate [2]: 46.6% | Antitumor activity [17]: 49.5% | T/C [18]: 172% and 129% | Survival time [19]: 15.7 days | T/C [20]: 228% | Inhibition rate [3]: 52.7% | T/C [21]: 189% | Survival time [22]: 14.5 days | Antitumor activity [4]: 1.31 g | Antitumor activity [5]: 1.16 g | Survival time [23]: 17.5 days | Survival time [24]: 14.7 days

CCc1c2c(nc3ccc(N)cc13)-c1cc3c(c(=O)n1C2)COC(=O)[C@]3(O)CC [listing 2 of 2 here]
Vdss [25]: 2.65 L/kg and 2.37 L/kg | CL (mL.min-1.kg-1) [26]: 40.3 and 34.5
